Screens from PubChem BioAssay.
MrgX1 PAM – allosterically activates human MrgX1 receptor signaling | Q96LB2 | MrgX1-HEK293, Fluo-4 calcium flux, FDSS; hits give high values | B-score at 10 µM | 0.63% of 310,000 active | AID 588675;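 active means plate-corrected calcium response at least 3 library SD above typical, normal starting fluorescence, not activating the receptor alone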;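 further: compound read alongside a low EC10 to EC30 dose of BAM8-22 agonist; peak minus trough fluorescence over baseline measured at the second addition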
Target sequence (Q96LB2 whole entry, looked up): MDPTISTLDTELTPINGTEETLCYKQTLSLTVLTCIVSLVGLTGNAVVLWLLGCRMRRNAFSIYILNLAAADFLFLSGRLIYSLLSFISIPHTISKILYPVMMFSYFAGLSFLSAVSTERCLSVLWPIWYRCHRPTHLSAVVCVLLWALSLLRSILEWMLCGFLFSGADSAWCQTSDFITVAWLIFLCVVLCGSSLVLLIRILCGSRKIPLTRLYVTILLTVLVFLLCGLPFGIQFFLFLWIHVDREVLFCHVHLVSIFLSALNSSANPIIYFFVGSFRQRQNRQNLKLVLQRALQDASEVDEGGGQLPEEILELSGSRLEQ
MrgX1 antag – antagonists of human MrgX1 receptor; MRGX1-HEK293 calcium flux, Fluo-4, BAM8-22 antagonism; hits give low values; 1.3% of 310,000 active; Q96LB2; B-score at 10 µM;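 active means calcium-response B-score plate-corrected more than 3 library SD below zero, starting fluorescence within 5 deviations, no agonist response on first addition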;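 further: peak minus trough fluorescence over baseline after final BAM8-22 challenge near maximal dose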
RGS4 block – human RGS4 inhibition | P49798 | AID 463165 | 0.45% of 310,000 active | HEK293 M3R/RGS4 inducible, Fluo-4 calcium flux; hits give high values; triggered by carbachol at its EC20 | B-score at 10 µM;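 active means B-score, a plate-corrected calcium signal, over three deviations above library mean, with baseline fluorescence within five deviations of library mean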;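 further: RGS4 expression induced by doxycycline in cells with stable M3 receptor; B-score is computed from the integrated fluorescence ratio over baseline after carbachol; higher B-score means a larger calcium signal and so more RGS4 inhibition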
Target sequence (P49798 whole entry, looked up): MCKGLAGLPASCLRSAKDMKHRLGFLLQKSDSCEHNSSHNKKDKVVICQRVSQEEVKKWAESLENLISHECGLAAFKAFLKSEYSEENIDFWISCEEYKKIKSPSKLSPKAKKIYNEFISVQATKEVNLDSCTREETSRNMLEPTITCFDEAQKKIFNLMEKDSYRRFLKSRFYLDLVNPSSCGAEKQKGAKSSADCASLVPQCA
RGS4 pot – potentiators or activators of RGS4; HEK293 M3R/inducible RGS4, carbachol calcium flux Fluo4; hits give low values; B-score at 10 µM; 0.92% of 310,000 active;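 active means B-score of the integrated calcium signal more than 4 SD below the library mean, with starting fluorescence not abnormally high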;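 further: negative B-score means reduced calcium response which marks RGS4 activation or potentiation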
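Assay system: HEK293 FlpIn-TREx cells, stable M3R, doxycycline-inducible RGS4 / Probe or stimulus: carbachol, ECmax concentration / Times: overnight RGS4 induction, 30 min dye load 37 °C, 20 min compound RT / Signal: kinetic calcium fluorescence imaging with Fluo4-AM dye, 2 µM / Measure: Agonist-evoked peak-minus-minimum fluorescence over baseline, integrated ratio, B score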
MrgX1 agonist – activates human MrgX1 receptor signaling. MrgX1-HEK293 cells, Fluo-4 calcium fluorescence, agonist mode; hits give high values. 0.44% of 310,000 active. B-score at 10 µM;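 active means calcium response B-score plate-corrected fluorescence ratio at least 3 library SD, with starting fluorescence B-score inside 5 SD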
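Material: MrgX1-expressing HEK293 cells / Dosing: compound as first of three additions / Incubation: overnight seeding, then 1 h dark dye loading / Signal: Fluo-4 NW calcium fluorescence / Evaluation: B-scored fluorescence response ratio / Benchmarks: positive and negative control wells on each plate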
RGS4 block valid – validation of RGS4 inhibitors; shares compounds with RGS4 block; HEK293 M3R/RGS4, carbachol calcium Fluo-4 fluorescence; carbachol added at its EC20; 0 = buffer wells, 100 = carbachol control; calcium response, % at 10 µM; 65% of 1,700 active; AID 492999;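 active means duplicate-averaged calcium response above the buffer-only control mean plus 5 SD of those controls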;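 further: integrated fluorescence ratio F max minus min over baseline F0; higher response in RGS4-induced cells means RGS4 inhibition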
M3R Ca ctr – counter-screen for RGS4 inhibitors: effect in non-induced cells; activity (percent), % at 10 µM; 20% of 1,900 active; HEK293 M3R non-induced, carbachol calcium Fluo-4; submaximal (EC20) carbachol stimulus; buffer wells 0%, carbachol control wells 100%; shares compounds with RGS4 block; call rule not given here;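 further: RGS4 induction absent so cells express M3R without RGS4; higher means more calcium signal and flags a non-specific hit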
RGS4 inh ctr2 – second RGS4 inhibitor counter-screen in uninduced cells lacking carbachol. shares compounds with RGS4 block. HEK293 M3R/RGS4 non-induced, Fluo-4 calcium, no carbachol; normalised: buffer wells 0%, carbachol wells 100%. calcium response (agonist-mode artifact), % at 10 µM. 22% of 1,900 active. AID 493001;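 active means duplicate-averaged calcium rise in uninduced cells above buffer wells' mean plus 5 SD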
* = called active by the depositor; i = inactive; . = not tested or not shown. Sampled rows, rich in hits. Any-hit rate of the full collection: about 3.5%.

SMILES	MrgX1 PAM	MrgX1 antag	RGS4 block	RGS4 pot	MrgX1 agonist	RGS4 block valid	M3R Ca ctr	RGS4 inh ctr2
Cc1c(NC(=O)Nc2ccc(C(C)(C)C)cc2)c(=O)n(-c2ccccc2)n1C	i	i	i	i	i	.	.	.
O=C(O)c1cccc(NC(=O)c2ccc3c(c2)C(=O)N(c2ccccc2)C3=O)c1	i	i	i	i	i	.	.	.
COc1ccc(N2CCN(C(=O)Cn3nnc(-c4ccc(OC)c(OC)c4)n3)CC2)cc1	i	i	i	i	i	.	.	.
CCN(CC)CCN(Cc1cc2cc3c(cc2[nH]c1=O)OCCO3)C(=S)NCCCOC	i	i	i	i	i	i	i	i
CCOC(=O)C1CCN(Cc2cc(=O)oc3cc(C)c(Cl)cc23)CC1	i	i	9.3*	i	i	5.0%*	i	i
CC(NC(=O)/C(C#N)=C/c1ccc([N+](=O)[O-])o1)c1ccccc1 (stereo unspecified)	i	i	6.2*	i	i	16%*	i	8.5%*
CCCS(=O)(=O)n1nc(-c2ccc(Br)cc2)cc1N	i	i	i	i	i	.	.	.
COc1ccc(/C=C/C(=O)c2cc(Cl)cc(Cl)c2O)c(OC)c1	i	i	i	i	i	.	.	.
CCOc1cc(/C=C\c2[nH]c(=O)[nH]c(=O)c2[N+](=O)[O-])ccc1OC(C)CC (stereo unspecified)	i	i	i	i	i	.	i	50%*
COC(=O)C(Cc1ccccc1)NC(=O)c1cccc(S(=O)(=O)N(C)C)c1 (stereo unspecified)	i	i	i	i	i	.	.	.
Cc1ccc(CCNS(=O)(=O)c2ccc3c(c2)NC(=O)C(C)C(=O)N3)cc1 (stereo unspecified)	i	i	i	i	i	.	.	.
Cc1nc(-c2ccccc2)sc1C(=O)/C=C/c1ccc(Cl)cc1	i	i	12*	i	i	7.5%*	30%*	16%*
Cc1cccc(N2CCN(C(=O)c3cccc(N4C(=O)C5CC=CC(C)C5C4=O)c3)CC2)c1C (stereo unspecified)	i	i	i	i	i	.	.	.
COc1ccc(NC(=O)/C(Cl)=C(/Cl)S(=O)(=O)Cc2ccccc2)cn1	.	.	18*	i	.	69%*	48%*	15%*
OCC1OC(n2cnc3c(NC4CCCC4)ncnc32)C(O)C1O (stereo unspecified)	i	i	4.7*	i	i	41%*	i	312%*
Cn1c(=O)oc2cc(S(=O)(=O)Nc3ccc(F)cc3)ccc21	i	i	i	i	i	.	.	.
CCOC(=O)c1c(-c2ccc(C)o2)csc1NC(=S)NC(=O)N(C)C	i	i	21*	i	i	i	i	i
Clc1ccc(OCCCN2CCCC2)cc1Cl	i	i	i	i	i	.	.	.
O=C(O)CC(NC(=O)OCc1ccccc1)c1ccccc1 (stereo unspecified)	i	i	i	i	i	.	.	.
CCOc1ccc(-c2nnc(Nc3ccc(OC)c(C(=O)N4CCCCC4)c3)c3ccccc23)cc1	i	i	i	i	i	i	i	i
Cc1ccccc1/C=C/C(=O)c1ccc([N+](=O)[O-])o1	i	i	6.7*	i	i	24%*	i	i
COc1cc2c(cc1[N+](=O)[O-])n(C(C)C)c(=O)n2C(C)C	i	i	4.8*	i	i	i	39%*	i
O=C1/C(=C\c2ccco2)SC(=S)N1Cc1ccccc1	i	i	i	i	i	.	.	.
Cc1csc(NC(=O)CCCC(=O)O)c1-c1nc2ccccc2s1	i	i	6.2*	i	i	32%*	48%*	i
O=C1Nc2ccc(Br)cc2/C1=C/C(=O)c1ccc2c(c1)OCO2	i	-5*	6.1*	i	i	i	41%*	i
SMILES	MrgX1 PAM	MrgX1 antag	RGS4 block	RGS4 pot	MrgX1 agonist	RGS4 block valid	M3R Ca ctr	RGS4 inh ctr2
CCOc1ccccc1N(C(C)=O)S(=O)(=O)c1ccc(Cl)cc1	i	i	i	i	i	.	.	.
O=C(NC(=S)NC1CCN(Cc2ccccc2)CC1)c1ccc(F)cc1	i	i	i	i	i	.	.	.
O=C(Nc1cccc(-c2csc(Nc3cccc(C(F)(F)F)c3)n2)c1)c1ccccc1	i	i	i	i	i	.	.	.
CCCCC1=CC2=C(c3ccco3)C(=O)C(C)(OC(=O)c3ccc(OC)cc3)C(=O)C2=CN1Cc1ccccc1 (stereo unspecified)	i	-5.4*	i	i	i	i	i	i
COc1ccc(C(C[N+](=O)[O-])c2c(-c3ccccc3)cc3ccccn23)cc1OC (stereo unspecified)	i	i	13*	i	55*	12%*	i	i
CCC(=O)Nc1sc2c(c1C#N)CC(C)(CC)OC2 (stereo unspecified)	i	i	i	i	i	.	.	.
COc1cc(OC)c(NC(=O)CN(C)S(=O)(=O)c2ccc3[nH]c(=O)oc3c2)cc1Cl	i	i	i	i	i	.	.	.
CC(=O)Nc1ccc(NC(=O)COC(=O)/C(=C/c2ccccc2)n2nnnc2C)cc1	i	i	6.4*	i	i	18%*	i	i
Cc1ccc2c(CN(C)Cc3cccc(Cl)c3)cc(=O)oc2c1C	i	i	i	i	i	.	.	.
COc1ccc(CCNC(=O)CCC2COc3ccccc3O2)cc1OC (stereo unspecified)	i	i	i	i	i	i	i	i
O=C(NCCS(=O)(=O)N1CCCCCC1)c1ccccc1	i	i	i	i	i	.	.	.
CC1=C(C(=O)c2ccccc2)C(c2cccc([N+](=O)[O-])c2)NC(=S)N1 (stereo unspecified)	i	i	10*	i	i	23%*	33%*	i
